pIC50: −log10 of the molar value. Where “and” joins values, the source holds several entries; their conditions need not be identical. Equal entries are not always repeated.
Assays:
L1210 [1] = test: In vitro inhibition of L1210 (murine leukemia) cell growth.; type: functional, cell-based, Mus musculus
How it was run: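 L1210 cells (10^5 in 1 mL) were grown in RPMI 1640 with 10% FCS and kanamycin, at 37 °C in CO2, for 48 h. Compounds were heated at 110 °C for 8 h, dissolved in medium and tested at ≥6 concentrations. Viability was scored by 0.17% Trypan blue exclusion against drug-free controls. IC50 was the concentration halving living cell number, taken from the log-probit dose-response curve.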

L1210 [2] = test: Ratio of median survival time of the mice bearing L1210 cells in treated(T) vs. control(C) at a dose of 10 mg/kg x 2 days; type: functional, organism-based; parameters: dose 10 mg/kg; conditions: Mus musculus
How it was run: (§1)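 (BALB/c × DBA/2)F1 mice (20 g) were implanted ip with 10^4 L1210 cells. Compounds in saline (0.2 mL) were given ip on days 1 and 5; doses above 100 mg/kg were homogenized with Nikkol (7× by weight). Activity was scored as median survival time of treated mice and expressed as T/C, the ratio of treated to control median survival time.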

L1210 [3] = test: Ratio of median survival time of the mice bearing L1210 cells in treated(T) vs. control(C) at a dose of 100 mg/kg x 2 days; type: functional, organism-based; parameters: dose 100 mg/kg; conditions: Mus musculus; how it was run: as §1
L1210 [4] = test: Ratio of median survival time of the mice bearing L1210 cells in treated(T) vs. control(C) at a dose of 300 mg/kg x 2 days; type: functional, organism-based; parameters: dose 300 mg/kg; conditions: Mus musculus; how it was run: as §1
Mus musculus [5] = test: Effect on body weight in ICR mice was determined after intraperitoneal administration on day 9; type: functional, organism-based
How it was run: (§2)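 ICR mice (25-30 weeks, 39 ± 4 g), 5-6 per group, given one ip dose of 0.043 mmol/kg, equimolar to 13 mg/kg cis-DDP. Body and kidney weights were taken on days 3, 6 and 9 and compared with untreated controls. Weights are paired, mean ± SD.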

Mus musculus [6] = test: Effect on body weight in ICR mice was determined after intraperitoneal administration on day 6; type: functional, organism-based; how it was run: as §2
L1210 [7] = test: Median survival time (MST) of mice bearing L1210 cells was determined at a dose of 50 mg/kg x 2 days administered ip.; type: functional, organism-based; parameters: dose 50 mg/kg; conditions: Mus musculus; how it was run: as §1
L1210 [8] = test: Ratio of median survival time of the mice bearing L1210 cells in treated(T) vs. control(C) at a dose of 25 mg/kg x 2 days; type: functional, organism-based; parameters: dose 25 mg/kg; conditions: Mus musculus; how it was run: as §1
Mus musculus [9] = test: Effect on kidney weight in ICR mice was determined after intraperitoneal administration on day 6; type: functional, organism-based; how it was run: as §2
L1210 [10] = test: Median survival time (MST) of mice bearing L1210 cells was determined at a dose of 25 mg/kg x 2 days administered ip.; type: functional, organism-based; parameters: dose 25 mg/kg; conditions: Mus musculus; how it was run: as §1
Mus musculus [11] = test: Effect on kidney weight in ICR mice was determined after intraperitoneal administration on day 3; type: functional, organism-based; how it was run: as §2
L1210 [12] = test: Ratio of median survival time of the mice bearing L1210 cells in treated(T) vs. control(C) at a dose of 200 mg/kg x 2 days; type: functional, organism-based; parameters: dose 200 mg/kg; conditions: Mus musculus; how it was run: as §1
Mus musculus [13] = test: Effect on body weight in ICR mice was determined after intraperitoneal administration on day 3; type: functional, organism-based; how it was run: as §2
L1210 [14] = test: Median survival time (MST) of mice bearing L1210 cells was determined at a dose of 300 mg/kg x 2 days administered ip.; type: functional, organism-based; parameters: dose 300 mg/kg; conditions: Mus musculus; how it was run: as §1
L1210 [15] = test: Median survival time (MST) of mice bearing L1210 cells was determined at a dose of 10 mg/kg x 2 days administered ip.; type: functional, organism-based; parameters: dose 10 mg/kg; conditions: Mus musculus; how it was run: as §1
L1210 [16] = test: Median survival time (MST) of mice bearing L1210 cells was determined at a dose of 200 mg/kg x 2 days administered ip.; type: functional, organism-based; parameters: dose 200 mg/kg; conditions: Mus musculus; how it was run: as §1
Mus musculus [17] = test: Blood urea nitrogen values in ICR mice after intraperitoneal administration at an equivalent molar dose of the LD50 of […](13 mg/kg) on day 6; type: functional, organism-based
How it was run: (§3)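 ICR mice (25-30 weeks, 39 ± 4 g), 5-6 per group, given one ip dose of 0.043 mmol/kg, equimolar to 13 mg/kg cis-DDP. On days 3, 6 and 9, blood was drawn from the heart under ether anesthesia and stored frozen. BUN was measured later by a modified urease indophenol method. Results are mean ± SD, mg/100 mL blood, compared with untreated controls.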

Mus musculus [18] = test: Blood urea nitrogen values in ICR mice after intraperitoneal administration at an equivalent molar dose of the LD50 of […](13 mg/kg) on day 9; type: functional, organism-based; how it was run: as §3
Mus musculus [19] = test: Blood urea nitrogen values in ICR mice after intraperitoneal administration at an equivalent molar dose of the LD50 of […](13 mg/kg) on day 3; type: functional, organism-based; how it was run: as §3
Mus musculus [20] = test: Effect on kidney weight in ICR mice was determined after intraperitoneal administration on day 9; type: functional, organism-based; how it was run: as §2
L1210 [21] = test: Ratio of median survival time of the mice bearing L1210 cells in treated(T) vs. control(C) at a dose of 50 mg/kg x 2 days; type: functional, organism-based; parameters: dose 50 mg/kg; conditions: Mus musculus; how it was run: as §1
L1210 [22] = test: Median survival time (MST) of mice bearing L1210 cells was determined at a dose of 100 mg/kg x 2 days administered ip.; type: functional, organism-based; parameters: dose 100 mg/kg; conditions: Mus musculus; how it was run: as §1
L1210 [23] = test: Ratio of median survival time of the mice bearing L1210 cells in treated(T) vs. control(C) at a dose of 900 mg/kg x 2 days; type: functional, organism-based; parameters: dose 900 mg/kg; conditions: Mus musculus; how it was run: as §1
L1210 [24] = test: Median survival time (MST) of mice bearing L1210 cells was determined at a dose of 600 mg/kg x 2 days administered ip.; type: functional, organism-based; parameters: dose 600 mg/kg; conditions: Mus musculus; how it was run: as §1
L1210 [25] = test: Ratio of median survival time of the mice bearing L1210 cells in treated(T) vs. control(C) at a dose of 600 mg/kg x 2 days; type: functional, organism-based; parameters: dose 600 mg/kg; conditions: Mus musculus; how it was run: as §1
L1210 [26] = test: Median survival time (MST) of mice bearing L1210 cells was determined at a dose of 900 mg/kg x 2 days administered ip.; type: functional, organism-based; parameters: dose 900 mg/kg; conditions: Mus musculus; how it was run: as §1
L1210 [27] = test: Ratio of median survival time of the mice bearing L1210 cells in treated(T) vs. control(C) at a dose of 800 mg/kg x 2 days; type: functional, organism-based; parameters: dose 800 mg/kg; conditions: Mus musculus; how it was run: as §1
L1210 [28] = test: Median survival time (MST) of mice bearing L1210 cells was determined at a dose of 800 mg/kg x 2 days administered ip.; type: functional, organism-based; parameters: dose 800 mg/kg; conditions: Mus musculus; how it was run: as §1
Mus musculus [29] = test: Effect on body weight in ICR mice was determined after intraperitoneal administration on day 9; All death; type: functional, organism-based; how it was run: as §2
Mus musculus [30] = test: Blood urea nitrogen values in ICR mice after intraperitoneal administration at an equivalent molar dose of the LD50 of […](13 mg/kg) on day 9; All death; type: functional, organism-based; how it was run: as §3

Compound	IC50 (L1210 [1]; l1210) [µg/mL]	pIC50 (L1210 [1]; l1210, read-out: IC50)	T/C (L1210 [3]) [%]	Body weight (Mus musculus [6])	MST (L1210 [7]) [days]	T/C (L1210 [8]) [%]	Kidney weight (Mus musculus [9])	MST (L1210 [10]) [days]	Kidney weight (Mus musculus [11])	T/C (L1210 [12]) [%]	Body weight (Mus musculus [13])	MST (L1210 [16]) [days]	Blood urea nitrogen (Mus musculus [17]) [mg 100ml-1]	Blood urea nitrogen (Mus musculus [19]) [mg 100ml-1]	T/C (L1210 [21]) [%]	MST (L1210 [22]) [days]	further results
3-aminocytidine-dichloroplatinum (II) [listing 1 of 2 here]	64	3.91	–	–	–	–	–	–	–	–	–	–	–	–	–	–	–
3-aminocytidine-dichloroplatinum (II) [listing 2 of 2 here]	–	–	131	39.9	10	125	637	10	545	138	35.6	11	26.3	22	125	10.5	T/C (L1210 [2]): 119%; T/C (L1210 [4]): 138%; Body weight (Mus musculus [5]): 36.5; MST (L1210 [14]): 11 days; MST (L1210 [15]): 9.5 days; Blood urea nitrogen (Mus musculus [18]): 28.7 mg 100ml-1; Kidney weight (Mus musculus [20]): 571
3-aminotubercidin-dichloroplatinum (II) [listing 1 of 2 here]	4.9	5.05	–	–	–	–	–	–	–	–	–	–	–	–	–	–	–
3-aminotubercidin-dichloroplatinum (II) [listing 2 of 2 here]	–	–	144	39.4	10.5	125	686	10	587	144	38.4	11.5	22.8	24	131	11.5	T/C (L1210 [2]): 112%; T/C (L1210 [4]): 150%; Body weight (Mus musculus [5]): 40; T/C (L1210 [23]): 156%; MST (L1210 [24]): 12.5 days; T/C (L1210 [25]): 156%; MST (L1210 [14]): 12 days; MST (L1210 [15]): 9 days; MST (L1210 [26]): 12.5 days; Blood urea nitrogen (Mus musculus [18]): 26.3 mg 100ml-1; Kidney weight (Mus musculus [20]): 750
5-amino-1-beta-D-ribofuranosylimidazole-4-carboxamide-dichloroplatinum (II)	–	–	111	–	9	100	–	9	–	122	–	11	–	–	100	10	T/C (L1210 [27]): 125%; MST (L1210 [28]): 10 days
Nc1ncnc2c1ccn2[C@@H]1O[C@H](CO)[C@@H](O)[C@H]1O [TUBERCIDIN]	–	–	–	–	–	–	–	–	–	–	–	–	–	–	–	–	IC50 (L1210 [1]; Mus musculus, L1210, read-out: IC50): 0.018 µg/mL and 67.7 nM
CISPLATIN [listing 1 of 2 here]	0.19	6.20	–	–	–	–	–	–	–	–	–	–	–	–	–	–	–
CISPLATIN [listing 2 of 2 here]	–	–	–	31	–	–	555	–	599	–	34	–	45.3	37	–	–	Body weight (Mus musculus [29]): All death; Blood urea nitrogen (Mus musculus [30]): All death

Source: ChEMBL document CHEMBL1122632, “Synthesis and antitumor activity of cis-dichloroplatinum (II)-N-aminated nucleoside complexes” (J Med Chem, 1984)
